Substitutions are numbered along the chain they refer to. “Also recorded” adds a separate entry of the source. *1 amine or outer side, *2 acyl side, *3 side chain or, on linkers, in order; H or OH if unused. Where a SMILES comes first, the peptide text is derived from it. Bridges are numbered along the chain shown (N, C = ends). Primed or numbered codes have the meaning given here. Where no end group is shown, it is not given here. The star is where a group is joined. Lys(Biotin) = O=C(CCCC[C@@H]1SC[C@@H]2NC(=O)N[C@@H]21)NCCCC[C@H](N[*:1])C(=O)[*:2]; PEG3′ = PEG3 spacer coupled to the N-terminus before Fmoc-Lys(Biotin); FITC = O=C1OC2(c3ccc(O)cc3Oc3cc(O)ccc32)c2ccc(NC(=S)*)cc21; mXylylene = c1cc(C[*:1])cc(C[*:2])c1 Where only a bound is given, the exact number is not on record here.

For one series, the system named is BRD2, BRD3, and BRD4. As to the kind of experiment: Degradation of BET proteins BRD2, BRD3 and BRD4 in PC3 cells. It counts as cell-based, human. Conditions: 5 μM, 4 h. The procedure, abridged:
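PC3 cells in DMEM with 10% FBS were plated in 24-well plates 24 h before dosing. They got fresh medium with 5 μM test compound or reference degraders, or DMSO as reference, for 4 h. Cells were washed in TBS/0.05% Tween 20 and lysed in Tris pH 7.5, NaCl, deoxycholate, glycerol, Triton X-100 and inhibitor buffer. BET proteins were read by Western blot.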

The target in a further series is T1, KLHL20^H499G (Homo sapiens, UniProt Q9Y2M5, H499G).
T1 sequence (Q9Y2M5 317-603 H499G): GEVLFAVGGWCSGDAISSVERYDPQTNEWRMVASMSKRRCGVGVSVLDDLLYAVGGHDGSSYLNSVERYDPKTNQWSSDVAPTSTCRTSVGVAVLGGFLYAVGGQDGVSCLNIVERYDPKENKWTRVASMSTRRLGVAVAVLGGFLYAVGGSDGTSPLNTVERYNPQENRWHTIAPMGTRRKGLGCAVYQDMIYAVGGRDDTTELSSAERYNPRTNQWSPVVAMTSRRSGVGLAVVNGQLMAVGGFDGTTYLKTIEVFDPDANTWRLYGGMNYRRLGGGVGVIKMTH
As to the kind of experiment: FP binding to KLHL20 Kelch mutant H499G. Conditions: FITC-labeled BTR2000.

A further series addresses T2, KLHL12 (Homo sapiens, UniProt Q53G59).
T2 sequence (Q53G59 1-568): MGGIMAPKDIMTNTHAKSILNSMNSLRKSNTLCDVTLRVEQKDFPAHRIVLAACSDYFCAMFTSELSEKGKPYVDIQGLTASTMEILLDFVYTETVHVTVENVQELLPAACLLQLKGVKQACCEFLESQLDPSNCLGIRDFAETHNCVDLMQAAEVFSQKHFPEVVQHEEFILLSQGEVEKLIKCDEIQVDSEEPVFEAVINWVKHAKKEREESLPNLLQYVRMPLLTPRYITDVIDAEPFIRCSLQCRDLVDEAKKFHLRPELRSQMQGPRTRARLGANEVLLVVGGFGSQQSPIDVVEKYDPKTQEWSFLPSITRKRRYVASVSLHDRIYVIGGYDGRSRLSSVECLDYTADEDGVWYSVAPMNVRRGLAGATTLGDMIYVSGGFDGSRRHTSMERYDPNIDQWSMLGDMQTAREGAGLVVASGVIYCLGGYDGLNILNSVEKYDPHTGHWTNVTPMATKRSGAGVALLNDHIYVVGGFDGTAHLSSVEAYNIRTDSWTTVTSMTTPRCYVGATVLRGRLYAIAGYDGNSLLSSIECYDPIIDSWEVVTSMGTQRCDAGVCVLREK
It counts as binding. Conditions: PC3 lysates, immobilized compound. The procedure, abridged:
(§1)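 Biotinylated test compound (430 nM) was captured on BSA-blocked NeutrAvidin magnetic beads for 1 h at 4°C. Beads were incubated with PC3 lysate diluted 1:7 to 1.6 mg/mL total protein in TBS, 1 mM DTT, 0.1% BSA and protease/phosphatase inhibitors for 1 h at 4°C. After three TBS/DTT/BSA washes, bound proteins were eluted in Laemmli buffer with 5% BME for Western blotting.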

In series [1] the target is T3, KLHL20 (Homo sapiens, UniProt Q9Y2M5).
T3 sequence (Q9Y2M5 1-609): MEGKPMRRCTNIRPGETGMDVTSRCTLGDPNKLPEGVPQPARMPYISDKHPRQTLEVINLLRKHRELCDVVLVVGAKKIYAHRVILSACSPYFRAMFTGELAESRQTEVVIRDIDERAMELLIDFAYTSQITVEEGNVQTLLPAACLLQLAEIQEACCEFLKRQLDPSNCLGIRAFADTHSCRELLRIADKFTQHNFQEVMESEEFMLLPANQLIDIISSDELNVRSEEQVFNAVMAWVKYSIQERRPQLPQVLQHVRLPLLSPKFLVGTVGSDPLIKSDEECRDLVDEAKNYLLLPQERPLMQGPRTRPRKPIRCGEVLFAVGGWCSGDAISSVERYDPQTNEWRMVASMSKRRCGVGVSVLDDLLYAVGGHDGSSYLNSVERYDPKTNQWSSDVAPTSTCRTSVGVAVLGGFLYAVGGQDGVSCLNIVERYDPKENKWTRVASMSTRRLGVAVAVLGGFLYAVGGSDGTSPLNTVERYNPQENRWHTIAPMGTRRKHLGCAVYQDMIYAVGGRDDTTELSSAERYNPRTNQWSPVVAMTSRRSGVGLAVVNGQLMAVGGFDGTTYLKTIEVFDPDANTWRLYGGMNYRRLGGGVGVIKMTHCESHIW
As to the kind of experiment: MS-based proteomics of pull-down eluates from PC3 lysates. Conditions: N = 3, control called PGL control in Table S1. It counts as binding. The procedure, abridged:
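NeutrAvidin Dynabeads were blocked with 0.1% BSA for 2 h at 4°C and loaded with 430 nM biotinylated compound for 1 h at 4°C. PC3 lysate (1:7 diluted, 1.6 mg/mL total protein, TBS/1 mM DTT/0.1% BSA/inhibitors) was bound for 1 h at 4°C. Beads were washed three times, eluted in Laemmli/5% BME and in-gel trypsin-digested. Eluates were analysed by LC-MS/MS with label-free quantification.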

A further series deals with T4, KLHL20^K498A (Homo sapiens, UniProt Q9Y2M5, K498A).
T4 sequence (Q9Y2M5 317-603 K498A): T1 sequence (Q9Y2M5 317-603 H499G) with K182A, G183H
As to the kind of experiment: FP binding to KLHL20 Kelch mutant K498A. Conditions: FITC-labeled BTR2000. The procedure, abridged: (§2)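 His-tagged wild-type or quick-change point-mutant KLHL20 Kelch domain was expressed in E. coli Rosetta (DE3) (0.3 mM IPTG, 18°C overnight). It was Ni-NTA purified and dialysed into TBS pH 7.5 with 1 mM DTT. Protein at 0–15 μM was incubated with 20 nM FITC-labelled peptide for 30 min at 4°C in 1× TBS/1 mM DTT. FP was read at 485/528 nm; LAAAV peptide served as negative control.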

In series [2] the target is T3, KLHL20. It counts as binding. Conditions: PC3 lysates, immobilized compound. Summed up: as §1
The target of another series is T5, KLHL20^L592G (Homo sapiens, UniProt Q9Y2M5, L592G).
T5 sequence (Q9Y2M5 317-603 L592G): T1 sequence (Q9Y2M5 317-603 H499G) with G183H, L276G
Description: FP binding to KLHL20 Kelch mutant L592G. The note with it: FITC-labeled BTR2000. The procedure, abridged: as §2

For another series, the system named is hTERT-BJ1 cells. Description: Cytotoxicity in normal human cell line, CellTiter-Glo 2.0. It counts as cell-based. The note with it: hTERT-BJ1, 24h, 72h and 96h. Summed up:
(§3)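 Cells kept in DMEM with 10% FBS and seeded in 96-well plates at 50% confluency 24 h before treatment. Medium was then replaced with fresh medium holding the test compound at varying concentrations, or an equal volume of DMSO as negative control. Viable cell titre was read at the end of treatment by CellTiter-Glo 2.0 luminescence.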
Background: ATP-based viability assays read luminescence as a measure of living cells.

In the next series the test system is MDA-MB-231 cells. Description: Cell proliferation, CellTiter-Glo 2.0, MDA-MB-231. Conditions: MDA-MB-231, 24h, 72h and 96h. It counts as cell-based, human. Summed up: as §3
For another series, the system named is PC3 cells. As to the kind of experiment: Cell proliferation, CellTiter-Glo 2.0, PC3. It is filed as cell-based, human. The note with it: PC3, 24, 72, and 96 h. The procedure, abridged:
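PC3 prostate cancer cells in DMEM with 10% FBS were seeded in 96-well plates at 50% confluency 24 h beforehand. They were switched to fresh medium with different concentrations of test compound or reference degraders (DMSO-volume negative control) for 24, 72 and 96 h. Cell titre was measured by CellTiter-Glo 2.0 luminescence; SD, N = 3.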

Another series has as its target T6, KLHL20 Kelch domain (human, UniProt Q9Y2M5 317-603).
T6 sequence (looked up): T1 sequence (Q9Y2M5 317-603 H499G) with G183H
As to the kind of experiment: fluorescence polarisation.

On to `COc1cc(C(=O)NCCOCCOCCOCCNC(=O)C[C@@H]2N=C(c3ccc(Cl)cc3)c3c(sc(C)c3C)-n3c(C)nnc32)ccc1NC(=O)[C@@H]1N[C@@H](CC(C)(C)C)[C@](C#N)(c2ccc(Cl)cc2F)[C@H]1c1cccc(Cl)c1F` [A1874], for which the BET protein degradation entry in the series on BRD2, BRD3, and BRD4 is “not effective; also recorded: ineffective”.
For `CC(C)C[C@@H]1NC(=O)[C@H](CC(=O)O)NC(=O)[C@@H]2CCCN2C(=O)[C@@H](NC(=S)Nc2ccc3c(c2)C(=O)OC32c3ccc(O)cc3Oc3cc(O)ccc32)CSCc2cccc(c2)CSC[C@@H](C(N)=O)NC1=O` [BTR2000] ({FITC}-CPDLC-NH2; linker 1-5 via mXylylene), the “binding to KLHL20 H499 mutant relative to wild type” value at KLHL20^H499G is “more prominent loss in binding”. On KLHL12, the “enrichment of KLHL12 in pull-down” value is on record as “not KLHL12”. The “log2 fold change BTR2000/CPGAC of KLHL20” value on KLHL20 [1] is given as 11. Besides, the “binding to KLHL20^K498A relative to wild type” value at KLHL20^K498A was “important for BTR2000 binding”. The “enrichment / binding of KLHL20 in pull-down” value at KLHL20 [2] is reported as “successfully enriched KLHL20”. Moreover, the “binding to KLHL20^L592G relative to wild type” value on KLHL20^L592G was “more prominent loss in binding”.
For the molecule `Cc1ncsc1-c1ccc(CNC(=O)[C@@H]2C[C@@H](O)CN2C(=O)[C@@H](NC(=O)COCCOCCOCCNC(=O)C[C@@H]2N=C(c3ccc(Cl)cc3)c3c(sc(C)c3C)-n3c(C)nnc32)C(C)(C)C)cc1` [MZ1], the BET protein degradation result in the series with BRD2, BRD3, and BRD4 was “showed efficacy”. For the same molecule, the normal cell cytotoxicity result with hTERT-BJ1 cells is listed as “some degree of cytotoxicity”. Moreover, the cell growth inhibition entry in the series with MDA-MB-231 cells and in the series with PC3 cells was “higher efficiency than BTR2004” throughout.
As to `Cc1sc2c(c1C)C(c1ccc(Cl)cc1)=N[C@@H](CC(=O)NCCCCNC(=O)COc1cccc3c1C(=O)N(C1CCC(=O)NC1=O)C3=O)c1nnc(C)n1-2` (stereo partly shown) [dBET1], the BET protein degradation entry with BRD2, BRD3, and BRD4 was “showed efficacy”. Besides, the normal cell cytotoxicity result in the series on hTERT-BJ1 cells is recorded as “some degree of cytotoxicity”.
Turning to “CPGAC: cyclized double-mutant of BTR2000 used as pull-down control ({Lys(Biotin)-PEG3′}-CPGAC-NH2; linker 1-5 via mXylylene)”, in the series with KLHL20 [2], the “enrichment / binding of KLHL20 in pull-down” value is listed as “no binding to KLHL20”.
Still for that read-out and setting: under “cyclized CPDAC: BTR2000 with the leucine mutated; KLHL20-binding deficient cyclized peptide (CPDAC-NH2; linker 1-5 via mXylylene)” stands “no binding to KLHL20”; under “cyclized CPGLC: BTR2000 with the aspartic acid mutated; KLHL20-binding deficient cyclized peptide ({Lys(Biotin)-PEG3′}-CPGLC-NH2; linker 1-5 via mXylylene)”, “no binding to KLHL20”.

B1: FITC-labeled BTR2000 (macrocycle CPDLC) (peptide)
peptide: {FITC}-CPDLC-NH2
modifications: linker 1-5 via mXylylene
Broadly, the Kd is the concentration at which binding is half-saturated. Low values mean higher affinity, high ones lower affinity. On to B1, for which the Kd with KLHL20 Kelch domain was about 600 nM.

B2: FITC-labeled linear LPDLV peptide (peptide)
peptide: {FITC}-LPDLV-NH2
As to B2, the Kd in the series with KLHL20 Kelch domain is over 5000 nM.

B3: FITC-labeled macrocycle CPDLVC (peptide)
peptide: {FITC}-CPDLVC-NH2
modifications: linker 1-6 via mXylylene
B3 registered a Kd with KLHL20 Kelch domain of about 600 nM.

Values taken from publication PMC9732910 (Genes & Development, 2022).
